Laboratory results: ChEMBL document CHEMBL4118188, “A small diversity library of α-methyl amide analogs of sulindac for probing anticancer structure-activity relationships” (Bioorg Med Chem Lett, 2018)

Legend:
PC-3 = assay: Growth inhibition of human PC3 cells measured after 72 hrs by Celltiter-Glo reagent based assay; format: functional; details: PC-3, 72 h
HT-29 = assay: Growth inhibition of human HT-29 cells measured after 72 hrs by Celltiter-Glo reagent based assay; format: functional; details: HT-29, 72 h
MDA-MB-231 = assay: Growth inhibition of human MDA-MB-231 cells measured after 96 hrs by Celltiter-Glo reagent based assay; format: functional; details: MDA-MB-231, 96 h
Jurkat E6.1 = assay: Growth inhibition of human Jurkat E6-1 cells measured after 72 hrs by Celltiter-Glo reagent based assay; format: functional, cell-based; details: jurkat e6.1
In short: (§1)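 Cell line sources: Raji is a Burkitt's lymphoma line (FAB L3); Jurkat E6-1 is an acute T-cell leukemia line; REH is a patient-derived precursor B-cell ALL line expressing only wild-type MLL and wild-type AF4; 697 was established from bone marrow of children with relapsed ALL; CPC300 derives from a mouse model of choroid plexus carcinoma.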

REH = assay: Growth inhibition of human REH cells measured after 72 hrs by CellTiter-Glo reagent based assay; format: functional, cell-based; details: Homo sapiens, REH, 72 h; read-out: EC50; in short: as §1
697 = assay: Growth inhibition of human 697 cells after 72 hrs by CellTiter-Glo reagent based assay; format: functional, cell-based; details: 697; in short: as §1
[1] = Growth inhibition of mouse CPC300 cells measured after 72 hrs by Celltiter-Glo reagent based assay; format: functional; in short: as §1
[2] = Growth inhibition of human NALM16 cells measured after 72 hrs by Celltiter-Glo reagent based assay; format: functional
BJ = assay: Growth inhibition of human BJ cells after 72 hrs by CellTiter-Glo reagent based assay; format: cell-based

| Structure (SMILES) | CC50 (PC-3) [µM] | CC50 (HT-29) [µM] | CC50 (MDA-MB-231) [µM] | other results |
| --- | --- | --- | --- | --- |
| CC1=C(C(C)C(=O)N(C)CCN(C)C)c2cc(F)ccc2/C1=C\c1ccc([S+](C)[O-])cc1 (centres undefined) | 44.6 | 11.8 | > 50 |  |
| CCN(CC)CCNC(=O)C(C)C1=C(C)/C(=C/c2ccc([S+](C)[O-])cc2)c2ccc(F)cc21 (centres undefined) | 40 | 11.1 | 36.6 |  |
| CC1=C(C(C)C(=O)N2CCN(c3ccncc3)CC2)c2cc(F)ccc2/C1=C\c1ccc([S+](C)[O-])cc1 (centres undefined) | 10.5 | 4.99 | 19.6 |  |
| CCN(CC)CCN(C)C(=O)C(C)C1=C(C)/C(=C/c2ccc(SC)cc2)c2ccc(F)cc21 (centres undefined) | 7.27 | 2.22 | 6.71 |  |
| CSc1ccc(/C=C2/C(C)=C(C(C)C(=O)NCCN3CCCCC3)c3cc(F)ccc32)cc1 (centres undefined) | 5.06 | 2.03 | 5.32 |  |
| CCN1CCC[C@H]1CNC(=O)C(C)C1=C(C)/C(=C/c2ccc([S+](C)[O-])cc2)c2ccc(F)cc21 (some centres undefined) | 41.5 | 9.35 | 24.9 |  |
| CNCCCN(C)C(=O)C(C)C1=C(C)/C(=C/c2ccc([S+](C)[O-])cc2)c2ccc(F)cc21 (centres undefined) | 33.7 | 10.5 | 36.8 |  |
| CC1=C(C(C)C(=O)NCCN2CCCC2)c2cc(F)ccc2/C1=C\c1ccc([S+](C)[O-])cc1 (centres undefined) | 31.9 | 13.7 | 39.2 |  |
| CC1=C(C(C)C(=O)N(CCCNC(C)C)C(C)C)c2cc(F)ccc2/C1=C\c1ccc([S+](C)[O-])cc1 (centres undefined) | 15.7 | 7.13 | 23 |  |
| CC1=C(C(C)C(=O)NCc2ccco2)c2cc(F)ccc2/C1=C\c1ccc([S+](C)[O-])cc1 (centres undefined) | > 50 | > 50 | > 50 |  |
| COC(=O)[C@H](Cc1c[nH]cn1)NC(=O)C(C)C1=C(C)/C(=C/c2ccc([S+](C)[O-])cc2)c2ccc(F)cc21 (some centres undefined) | > 50 | > 50 | > 50 |  |
| CSc1ccc(/C=C2/C(C)=C(C(C)C(=O)N3CCC(N4CCCCC4)CC3)c3cc(F)ccc32)cc1 (centres undefined) | 4.36 | 1.89 | 4.3 |  |
| CCN(CC)CCN(CC)C(=O)C(C)C1=C(C)/C(=C/c2ccc([S+](C)[O-])cc2)c2ccc(F)cc21 (centres undefined) | 19.7 | 4.45 | 23.5 |  |
| CC1=C(C(C)C(=O)NCCN2CCNCC2)c2cc(F)ccc2/C1=C\c1ccc([S+](C)[O-])cc1 (centres undefined) | > 50 | > 50 | > 50 |  |
| CCN1CCC[C@H]1CNC(=O)C(C)C1=C(C)/C(=C/c2ccc(SC)cc2)c2ccc(F)cc21 (some centres undefined) | 4.24 | 1.1 | 3.49 |  |
| CCNCCCN(CC)C(=O)C(C)C1=C(C)/C(=C/c2ccc([S+](C)[O-])cc2)c2ccc(F)cc21 (centres undefined) | 24.8 | 6.98 | 25.6 |  |
| CCNCCN(CC)C(=O)C(C)C1=C(C)/C(=C/c2ccc(SC)cc2)c2ccc(F)cc21 (centres undefined) | 3.26 | 1.3 | 2.51 |  |
| CC1=C(C(C)C(=O)N2CCC[C@H]2CN2CCCC2)c2cc(F)ccc2/C1=C\c1ccc([S+](C)[O-])cc1 (some centres undefined) | 24.4 | 7.82 | 32 |  |
| CSc1ccc(/C=C2/C(C)=C(C(C)C(=O)N(C)CCN(C)C(=O)[C@@H](N)C(C)C)c3cc(F)ccc32)cc1 (some centres undefined) | 4.83 | 2.22 | 3.86 |  |
| CC1=C(C(C)C(=O)N2CCC(N3CCCCC3)CC2)c2cc(F)ccc2/C1=C\c1ccc([S+](C)[O-])cc1 (centres undefined) | > 50 | 48.4 | > 50 |  |
| CC1=C(C(C)C(=O)NCCCN(C)C)c2cc(F)ccc2/C1=C\c1ccc([S+](C)[O-])cc1 (centres undefined) | > 50 | 22.5 | > 50 |  |
| CSc1ccc(/C=C2/C(C)=C(C(C)C(=O)N(C)CCN(C)C(=O)C3CCCN3)c3cc(F)ccc32)cc1 (single isomer, unassigned) | 5.21 | 2.06 | 3.99 |  |
| CSc1ccc(/C=C2/C(C)=C(C(C)C(=O)N3CCC[C@H]3CN3CCCC3)c3cc(F)ccc32)cc1 (some centres undefined) | 3.93 | 0.84 | 3.57 | EC50 (Jurkat E6.1): Not Active; EC50 (REH): 11 µM; EC50 697: Not Active; EC50 [1]: Not Active; EC50 [2]: Not Active; EC50 (BJ): > 7.57 µM |
| CCN(CC)CCN(CC)C(=O)C(C)C1=C(C)/C(=C/c2ccc(SC)cc2)c2ccc(F)cc21 (centres undefined) | 6.59 | 2.31 | 5.98 |  |
| COc1cc(/C=C2/C(C)=C(C(C)C(=O)NCc3ccco3)c3cc(F)ccc32)cc(OC)c1OC (centres undefined) | 3.88 | 2.88 | 5.51 |  |
| COC(=O)[C@@H](Cc1c[nH]cn1)NC(=O)C(C)C1=C(C)/C(=C/c2ccc(SC)cc2)c2ccc(F)cc21 (some centres undefined) | 16.8 | 10.7 | 15 |  |

| Structure (SMILES) | CC50 (PC-3) [µM] | CC50 (HT-29) [µM] | CC50 (MDA-MB-231) [µM] | other results |
| --- | --- | --- | --- | --- |
| CC1=C(C(C)C(=O)N2CCN(CCN(C)C)CC2)c2cc(F)ccc2/C1=C\c1ccc([S+](C)[O-])cc1 (centres undefined) | 50 | 38.4 | > 50 |  |
| CSc1ccc(/C=C2/C(C)=C(C(C)C(=O)N(C)CCN(C)C)c3cc(F)ccc32)cc1 (centres undefined) | 5.55 | 1.43 | 3.66 |  |
| CC1=C(C(C)C(=O)N(C)CCN(C)C(=O)[C@@H](N)C(C)C)c2cc(F)ccc2/C1=C\c1ccc([S+](C)[O-])cc1 (some centres undefined) | 28.8 | 26 | 47.6 |  |
| COC(=O)[C@H](Cc1c[nH]cn1)NC(=O)C(C)C1=C(C)/C(=C/c2ccc(SC)cc2)c2ccc(F)cc21 (some centres undefined) | 14.4 | 6.62 | 12.7 |  |
| COc1cc(/C=C2/C(C)=C(C(C)C(=O)N3CCN(CCCN(C)C)CC3)c3cc(F)ccc32)cc(OC)c1OC (centres undefined) | 9.61 | 3.69 | 7.34 |  |
| CSc1ccc(/C=C2/C(C)=C(C(C)C(=O)NCc3ccccc3)c3cc(F)ccc32)cc1 (centres undefined) | > 50 | 22.9 | > 50 |  |
| CC1=C(C(C)C(=O)NCCN(C)C)c2cc(F)ccc2/C1=C\c1ccc([S+](C)[O-])cc1 (centres undefined) | > 50 | 12.7 | > 50 |  |
| CSc1ccc(/C=C2/C(C)=C(C(C)C(=O)N3CCN(CCCN(C)C)CC3)c3cc(F)ccc32)cc1 (centres undefined) | 4.14 | 1.5 | 3.06 |  |
| CSc1ccc(/C=C2/C(C)=C(CC(=O)NCCN(C)C)c3cc(F)ccc32)cc1 | 3.12 | 0.65 | 2.67 |  |
| CSc1ccc(/C=C2/C(C)=C(C(C)C(=O)NCc3ccco3)c3cc(F)ccc32)cc1 (centres undefined) | 23.5 | 11.2 | 26.1 |  |
| CCNCCCN(CC)C(=O)C(C)C1=C(C)/C(=C/c2ccc(SC)cc2)c2ccc(F)cc21 (centres undefined) | 4.6 | 2.01 | 3.97 |  |
| CC1=C(C(C)C(=O)N2CCN(CCCN(C)C)CC2)c2cc(F)ccc2/C1=C\c1ccc([S+](C)[O-])cc1 (centres undefined) | > 50 | 32 | > 50 |  |
| CC1=C(C(C)C(=O)NCc2ccccc2)c2cc(F)ccc2/C1=C\c1ccc([S+](C)[O-])cc1 (centres undefined) | 15.7 | 17.2 | 26 |  |
| CCN(CCN(C)C)C(=O)C(C)C1=C(C)/C(=C/c2ccc([S+](C)[O-])cc2)c2ccc(F)cc21 (centres undefined) | 28.1 | 9.51 | 32 |  |
| CNCCN(C)C(=O)C(C)C1=C(C)/C(=C/c2ccc(SC)cc2)c2ccc(F)cc21 (centres undefined) | 4.06 | 1.31 | 3.21 |  |
| CCN(CC)CCCNC(=O)C(C)C1=C(C)/C(=C/c2ccc([S+](C)[O-])cc2)c2ccc(F)cc21 (centres undefined) | > 50 | 15.5 | > 50 |  |
| CC1=C(C(C)C(=O)NCCN2CCCCC2)c2cc(F)ccc2/C1=C\c1ccc([S+](C)[O-])cc1 (centres undefined) | 36.3 | 9.67 | 39.3 |  |
| CNCCCN(C)C(=O)C(C)C1=C(C)/C(=C/c2ccc(SC)cc2)c2ccc(F)cc21 (centres undefined) | 4.96 | 1.98 | 3.83 |  |
| CNCCN(C)C(=O)C(C)C1=C(C)/C(=C/c2ccc([S+](C)[O-])cc2)c2ccc(F)cc21 (centres undefined) | 27.9 | 10.7 | > 50 |  |
| CCN(CC)CCN(C)C(=O)C(C)C1=C(C)/C(=C/c2ccc([S+](C)[O-])cc2)c2ccc(F)cc21 (centres undefined) | 29.3 | 5.83 | > 50 |  |
| CC1=C(C(C)C(=O)N(CCNC(C)C)C(C)C)c2cc(F)ccc2/C1=C\c1ccc([S+](C)[O-])cc1 (centres undefined) | 15.2 | 8.06 | 21.3 |  |
| CC1=C(C(C)C(=O)N(C)CCN(C)C(=O)[C@@H]2CCCN2)c2cc(F)ccc2/C1=C\c1ccc([S+](C)[O-])cc1 (some centres undefined) | 27.9 | 20.1 | > 50 |  |
| CSc1ccc(/C=C2/C(C)=C(C(C)C(=O)NCCCN(C)C)c3cc(F)ccc32)cc1 (centres undefined) | 7.24 | 2.58 | 6.42 |  |
| CC1=C(C(C)C(=O)N(C)CCCN(C)C)c2cc(F)ccc2/C1=C\c1ccc([S+](C)[O-])cc1 (centres undefined) | > 50 | 16.6 | > 50 |  |
| CCNCCN(CC)C(=O)C(C)C1=C(C)/C(=C/c2ccc([S+](C)[O-])cc2)c2ccc(F)cc21 (centres undefined) | 26.3 | 9.99 | 27.9 |  |
